Source: ChEMBL document CHEMBL1782055, “2,3-dideoxy hex-2-enopyranosid-4-uloses as promising new anti-tubercular agents: design, synthesis, biological evaluation and SAR studies” (Eur J Med Chem, 2011)

Legend:
Type in all cases: functional
[1] = test system: Mycobacterium tuberculosis; assay: Antitubercular activity against rifampin and isoniazid-resistant Mycobacterium tuberculosis 2643 after 24 hrs by BACTEC radiometric susceptibility assay; details: Mycobacterium tuberculosis, 2643, 24 h
How it was run: (§1)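 BACTEC radiometric assay in 7H12 (12B) medium with 14C-palmitic acid as substrate; 14CO2 output read daily as Growth Index (GI) at 37 °C ± 1 °C. H37Rv inoculum grown in 12B vial to GI around 300. Compounds dissolved in DMSO. Control vial held 1:100 diluted bacterial suspension. Reading continued until control GI reached 30 or more. Daily change in GI compared with control to set susceptibility and MIC.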

[2] = test system: Mycobacterium tuberculosis; assay: Antitubercular activity against isoniazid-resistant Mycobacterium tuberculosis 433 after 24 hrs by BACTEC radiometric susceptibility assay; details: Mycobacterium tuberculosis, 433, 24 h; how it was run: as §1
[3] = test system: Mycobacterium tuberculosis; assay: Antitubercular activity against rifampin and isoniazid-resistant Mycobacterium tuberculosis TB-1678/05 after 24 hrs by BACTEC radiometric susceptibility assay; details: TB-1678/05, 24 h; how it was run: as §1
[4] = test system: Mycobacterium tuberculosis; assay: Antitubercular activity against ethambutol-resistant Mycobacterium tuberculosis TB-2506/06 after 24 hrs by BACTEC radiometric susceptibility assay; details: TB-2506/06, 24 h; how it was run: as §1

Measured: MIC

CC(C)CCO[C@@H]1C=CC(=O)[C@@H](COC(=O)C(C)(C)C)O1
1.56 µg/mL: all assays above
